# Published values collected from several papers.
# Each line is one published result; the experiments were not run side by side.
SMILES,tested on,test,system,conditions,endpoint,result
N=C(CC(O)c1cc2c(F)cc(F)cc2c2cc(C(F)(F)F)ccc12)Nc1nnc(-c2ccc(F)cc2)o1 (stereo not drawn),Plasmodium falciparum,"parasite growth, ELISA",3D7,"72 h, blood stage",IC50,> 37000 nM
CC(=O)N[C@H]1[C@@H](O[C@@H]2O[C@H](C[C@@H](O)[C@H]3O[C@@H](n4ccc(=O)[nH]c4=O)[C@H](O)[C@@H]3O)[C@H](O)[C@H](O)[C@H]2NC(=O)/C=C/CCCCCCCCCC(C)C)O[C@H](CO)[C@@H](O)[C@@H]1O,MDA-MB-453,"cell growth or viability, WST-1",,,IC50,160 nM
CC(C)C[C@H](NC(=O)[C@H](CC(C)C)NC(=O)[C@H](CCCCN)NC(=O)[C@H](CCCCN)NC(=O)[C@H](CC(C)C)NC(=O)[C@H](CC(C)C)NC(=O)[C@H](CCCCN)NC(=O)[C@H](CCCCN)NC(=O)[C@H](CCC(=O)O)NC(=O)[C@H](CC(C)C)NC(=O)[C@H](CCCCN)NC(=O)[C@H](CCCCN)NC(=O)[C@H](CC(C)C)NC(=O)[C@@H](N)CC(C)C)C(N)=O,HCCC9810,"cell growth or viability, CCK-8",,,IC50,325000 nM
CCN1CCN(Cc2ccc(Nc3nc4ccc(Oc5ccnc(NC(=O)C6CCN(C)CC6)c5)cc4n3C)cc2C(F)(F)F)CC1,Plasmodium falciparum,"parasite growth, SYBR Green",3D7,blood stage,EC50,210 nM
N.N.[Cl][Pt][Cl],RS4-11,"cell growth or viability, ATP luminescence",,"10 µM, 72 h",inhibition,100%
C[C@@H]1CC[C@H]2[C@@H](C)C(=O)O[C@@H]3O[C@@]4(C)CC[C@@H]1[C@]32OO4,Plasmodium falciparum,parasite growth,DD2,"drug-resistant strain, blood stage",IC50,8.9 nM
N=C(CC(O)c1cc2c(F)cc(F)cc2c2cc(C(F)(F)F)ccc12)NC1CC(F)(F)C1 (stereo not drawn),Plasmodium falciparum,"parasite growth, ELISA",3D7,"72 h, blood stage",IC50,80.2 nM
CO[C@H]1/C=C/O[C@@]2(C)Oc3c(C)c(O)c4c(O)c(c(/C=N/N5CCN(C6CCCC6)CC5)c(O)c4c3C2=O)NC(=O)/C(C)=C\C=C\[C@H](C)[C@H](O)[C@@H](C)[C@@H](O)[C@@H](C)[C@H](OC(C)=O)[C@@H]1C,Plasmodium falciparum,parasite growth,DD2,"drug-resistant strain, blood stage",IC50,1980 nM
CC(C)C[C@H](NC(=O)[C@H](CC(C)C)NC(=O)[C@H](CCCCN)NC(=O)[C@H](CCCCN)NC(=O)[C@H](CC(C)C)NC(=O)[C@H](CC(C)C)NC(=O)[C@H](CCCCN)NC(=O)[C@H](CCCCN)NC(=O)[C@H](CC(C)C)NC(=O)[C@H](CCC(=O)O)NC(=O)[C@H](CCCCN)NC(=O)[C@H](CCCCN)NC(=O)[C@H](CC(C)C)NC(=O)[C@@H](N)CC(C)C)C(N)=O,HCCC9810,"cell growth or viability, CCK-8",,,IC50,9400 nM
Cc1cccc(F)c1NC(=N)CC(O)c1cc2c(F)cc(F)cc2c2cc(C(F)(F)F)ccc12 (stereo not drawn),Plasmodium falciparum,"parasite growth, ELISA",3D7,"72 h, blood stage",IC50,13.2 nM
CCN(CC)CCOc1ccc2c(c1)C(=O)c1cc(OCCN(CC)CC)ccc1-2,Plasmodium falciparum,parasite growth,K1,"drug-resistant strain, blood stage",IC50,500 nM
N=C(CC(O)c1cc2c(F)cc(F)cc2c2cc(C(F)(F)F)ccc12)Nc1cccc(F)c1 (stereo not drawn),Plasmodium falciparum,"parasite growth, ELISA",3D7,"72 h, blood stage",IC50,2.1 nM
COc1ccc2cc1Oc1ccc(cc1)C[C@H]1c3c(cc4c(c3Oc3cc5c(cc3OC)CCN(C)[C@@H]5C2)OCO4)CCN1C,Plasmodium falciparum,parasite growth,K1,"drug-resistant strain, blood stage",IC50,91.4 nM
CC(C)C[C@H](NC(=O)[C@H](CC(C)C)NC(=O)[C@H](CCCCN)NC(=O)[C@H](CCCCN)NC(=O)[C@H](CCC(=O)O)NC(=O)[C@H](CC(C)C)NC(=O)[C@H](CCCCN)NC(=O)[C@H](CCCCN)NC(=O)[C@H](CC(C)C)NC(=O)[C@H](CC(C)C)NC(=O)[C@H](CCCCN)NC(=O)[C@H](CCCCN)NC(=O)[C@H](CC(C)C)NC(=O)[C@@H](N)CC(C)C)C(N)=O,HCCC9810,"cell growth or viability, CCK-8",,,IC50,8320 nM
N=C(CC(O)c1cc2c(F)cc(F)cc2c2cc(C(F)(F)F)ccc12)Nc1nc2ccccc2[nH]1 (stereo not drawn),Plasmodium falciparum,"parasite growth, ELISA",3D7,"72 h, blood stage",IC50,5590 nM
